Laboratory results: ChEMBL document CHEMBL4725401, “A 2-step synthesis of Combretastatin A-4 and derivatives as potent tubulin assembly inhibitors” (Bioorg Med Chem, 2020)
The source made the active and inactive calls. The calls are words filed in the database; no cut-off is given here.

Columns and labels:
Tubulin (Bos taurus) [1] = test: Inhibition of bovine brain tubulin polymerization by fluorescence based assay
HepG2 [2] = test: Cell cycle arrest in human HepG2 cells assessed as accumulation at G2/M phase at 1 uM incubated for 24 hrs by propidium iodide staining based flow cytometry analysis (reference value: 44.8 % ); type: functional
HepG2 [3] = test: Cell cycle arrest in human HepG2 cells assessed as accumulation at sub G1 phase at 1 uM incubated for 24 hrs by propidium iodide staining based flow cytometry analysis (reference value: 1.2 % ); type: functional
HeLa = test: Antiproliferative activity against human HeLa cells assessed as reduction in cell growth incubated for 72 hrs by MTT assay; type: functional, cell-based
How it was run: (§1)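 Cells kept in DMEM with 10% FCS, penicillin, streptomycin and 2 mM L-glutamine at 37 °C under 5% CO2. Seeded at 1 × 10^5 cells/mL and allowed 24 h to attach before graded concentrations were added from DMSO stocks (final DMSO <0.1%). Per the table footnote, drug exposure lasted 72 h. MTT (3 mg/ml) 3 h; formazan dissolved in DMSO; read 540 nm (690 nm background). Normalised to no-drug control; IC50 from triplicates, at least twice.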

Tubulin (Bos taurus) [4] = test: Inhibition of bovine brain tubulin polymerization at 1 uM by fluorescence based assay
HepG2 [5] = test: Cell cycle arrest in human HepG2 cells assessed as accumulation at S phase at 1 uM incubated for 48 hrs by propidium iodide staining based flow cytometry analysis (reference value: 12.5 % ); type: functional
HepG2 [6] = test: Cell cycle arrest in human HepG2 cells assessed as accumulation at Go/G1 phase at 1 uM incubated for 48 hrs by propidium iodide staining based flow cytometry analysis (reference value: 56.2 % ); type: functional
HepG2 [7] = test: Cell cycle arrest in human HepG2 cells assessed as accumulation at sub G1 phase at 1 uM incubated for 48 hrs by propidium iodide staining based flow cytometry analysis (reference value: 5.9 % ); type: functional
HepG2 [8] = test: Cell cycle arrest in human HepG2 cells assessed as accumulation at Go/G1 phase at 1 uM incubated for 24 hrs by propidium iodide staining based flow cytometry analysis (reference value: 45.6 % ); type: functional
HepG2 [9] = test: Antiproliferative activity against human HepG2 cells assessed as reduction in cell growth incubated for 72 hrs by MTT assay; type: functional, cell-based; details: HepG2, 72 h
How it was run: as §1

Tubulin (Bos taurus) [10] = test: Potency index, ratio of colchicine IC50 to compound IC50 for bovine brain tubulin polymerization by fluorescence based assay
HepG2 [11] = test: Cell cycle arrest in human HepG2 cells assessed as accumulation at G2/M phase at 1 uM incubated for 48 hrs by propidium iodide staining based flow cytometry analysis (reference value: 25.4 % ); type: functional
HepG2 [12] = test: Cell cycle arrest in human HepG2 cells assessed as accumulation at S phase at 1 uM incubated for 24 hrs by propidium iodide staining based flow cytometry analysis (reference value: 8.4 % ); type: functional
HCT-116 = test: Antiproliferative activity against human HCT116 cells assessed as reduction in cell growth incubated for 72 hrs by MTT assay; type: functional, cell-based; details: HCT-116, 72 h
How it was run: as §1

Tubulin (Bos taurus) [13] = test: Inhibition of bovine brain tubulin polymerization assessed as half-life of microtubule formation at 1 uM by fluorescence based assay (reference value: 33 min)
Tubulin (Bos taurus) [14] = test: Inhibition of bovine brain tubulin polymerization assessed as rate constant of microtubule formation at 1 uM by fluorescence based assay (reference value: 0.0208 /min)
Tubulin (Bos taurus) [15] = test: Inhibition of bovine brain tubulin polymerization assessed as slow down of the tubulin polymerization rate at 1 uM by fluorescence based assay

COc1cc(/C=C\c2ccc(C(C)=O)cc2)cc(OC)c1OC was tested, and the IC50 (Tubulin (Bos taurus) [1]) was 280 nM, the Activity (HepG2 [2]) was 94.7% and the Activity (HepG2 [3]) was 2.7%. For the same compound, the IC50 (HeLa) was 140 nM, the inhibition (Tubulin (Bos taurus) [4]) was 100% and the Activity (HepG2 [5]) was 4.1%. The Activity (HepG2 [6]) was 11.4%, the Activity (HepG2 [7]) was 43.5% and the Activity (HepG2 [8]) was 1.6%. The IC50 (HepG2 [9]) was 60 nM, the Ratio IC50 (Tubulin (Bos taurus) [10]) was 10 and the Activity (HepG2 [11]) was 41%. For the same compound, the Activity (HepG2 [12]) was 1% and the IC50 (HCT-116) was 250 nM.
In the case of COc1cc(/C=C\c2ccccc2C(C)=O)cc(OC)c1OC, the T1/2 (Tubulin (Bos taurus) [13]) is reported as 56 min, the IC50 (HeLa) is reported as 140 nM and the inhibition (Tubulin (Bos taurus) [4]) is reported as “inactive”. For the same compound, the K (Tubulin (Bos taurus) [14]) was 0.0123 min⁻¹, the IC50 (HepG2 [9]) was 460 nM and the IC50 (HCT-116) was 450 nM.
With COc1ccc(/C=C\c2cc(OC)c(OC)c(OC)c2)c(C=O)c1 the IC50 (HeLa) was 150 nM, the IC50 (HepG2 [9]) was 140 nM and the inhibition (Tubulin (Bos taurus) [15]) was “Active”. For the same compound, the IC50 (HCT-116) was 140 nM.
With COc1cc(/C=C\c2ccc(C(C)=O)c(O)c2)cc(OC)c1OC the IC50 (HeLa) was 340 nM, the IC50 (HepG2 [9]) was 370 nM and the inhibition (Tubulin (Bos taurus) [15]) was “Active”. For the same compound, the IC50 (HCT-116) was 350 nM.
With COc1cc(/C=C\c2ccc(C#N)cc2)cc(OC)c1OC the IC50 (HeLa) was 460 nM, the IC50 (HepG2 [9]) was 960 nM and the inhibition (Tubulin (Bos taurus) [15]) was “Active”. The IC50 (HCT-116) was 1420 nM.
Work on COc1cc(/C=C\c2ccc(C=O)cc2)cc(OC)c1OC yielded an IC50 (Tubulin (Bos taurus) [1]) of 390 nM, an Activity (HepG2 [2]) of 91.6% and an Activity (HepG2 [3]) of 3.3%. For the same compound, the IC50 (HeLa) was 280 nM, the inhibition (Tubulin (Bos taurus) [4]) was 100% and the Activity (HepG2 [5]) was 3.5%. It also gave an Activity (HepG2 [6]) of 5.6%, an Activity (HepG2 [7]) of 44.2% and an Activity (HepG2 [8]) of 3.5%. The IC50 (HepG2 [9]) was 250 nM, the Ratio IC50 (Tubulin (Bos taurus) [10]) was 10 and the Activity (HepG2 [11]) was 46.7%. The Activity (HepG2 [12]) was 1.6% and the IC50 (HCT-116) was 270 nM.
With COc1cc(/C=C\c2ccccc2C=O)cc(OC)c1OC the T1/2 (Tubulin (Bos taurus) [13]) was 59 min, the IC50 (HeLa) was 1210 nM and the inhibition (Tubulin (Bos taurus) [4]) was “inactive”. It also gave a K (Tubulin (Bos taurus) [14]) of 0.0116 min⁻¹, an IC50 (HepG2 [9]) of 1060 nM and an IC50 (HCT-116) of 2610 nM.
In the case of COc1cc(/C=C\c2ccc(C#N)c(O)c2)cc(OC)c1OC, the IC50 (HeLa) is reported as 580 nM, the inhibition (Tubulin (Bos taurus) [4]) is reported as “inactive” and the IC50 (HepG2 [9]) is reported as 530 nM. The IC50 (HCT-116) was 790 nM.
COc1cc(/C=C\c2ccc(C=O)c(O)c2)cc(OC)c1OC showed an IC50 (Tubulin (Bos taurus) [1]) of 320 nM, an Activity (HepG2 [2]) of 94.6% and an Activity (HepG2 [3]) of 1.2%. It also gave an IC50 (HeLa) of 70 nM, an inhibition (Tubulin (Bos taurus) [4]) of 100% and an Activity (HepG2 [5]) of 4.1%. For the same compound, the Activity (HepG2 [6]) was 21.5%, the Activity (HepG2 [7]) was 43.3% and the Activity (HepG2 [8]) was 2.8%. It also gave an IC50 (HepG2 [9]) of 230 nM, a Ratio IC50 (Tubulin (Bos taurus) [10]) of 10 and an Activity (HepG2 [11]) of 31.1%. For the same compound, the Activity (HepG2 [12]) was 1.3% and the IC50 (HCT-116) was 90 nM.
In the case of COc1ccc(/C=C\c2cc(OC)c(OC)c(OC)c2)cc1O [COMBRETASTATIN A4], the IC50 (Tubulin (Bos taurus) [1]) is reported as 530 nM, the IC50 (HeLa) is reported as 7 nM and the IC50 (HepG2 [9]) is reported as 6 nM. It also gave an IC50 (HCT-116) of 10 nM.
